Screens as filed in PubChem BioAssay.
A selection: hits, their analogues and other compounds. The true share with any hit is near 2%.
PfM18AAP inh = PfM18AAP enzyme inhibition; recombinant PfM18AAP, H-Glu-NHMec fluorogenic cleavage; inhibition, % at 7.35 µM; 1.2% of 290,000 active; AID 1822;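 active = inhibition above the campaign mean inhibition over all tested compounds plus 3 SD, cut at about 28% in these data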;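 note: 0% = plate median of test compound wells and 100% = 2 mM ZnCl2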
Tb hexokinase = T. brucei hexokinase 1 inhibition; recombinant TbHK1, G6PDH-coupled NADH A340; inhibition, % at 10 µM; 0.11% of 220,000 active;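 active = inhibition of 50% or more in the single-dose primary screen; inactive = inhibition below 50%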
Lipid droplet = modulators of hepatic lipid droplet formation | AML12 mouse hepatocytes, oleate lipid droplets, BODIPY imaging | inhibition, % at 6.5 µM | 0.4% of 240,000 active;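 active = lipid droplet intensity inhibited by at least 50%, with more than 500 cells counted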
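Technique: fluorescence imaging, 20x objective, two fields per well / Assay system: AML12 hepatocytes (mouse) / Measure: % inhibition of lipid droplet signal / Doses: 6.5 µM single-point dosing / Incubation: overnight exposure / Reagent: 100 µM oleic acid challenge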
zVAD death inh = L929 zVAD cell death inhibition. L929 zVAD necroptosis rescue, ATP luminescence, 24 h; with zVAD 60 µM. 0.38% of 220,000 active. viability rescue, % at 10 µM;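 active = activation, scaled between plate controls, above about 75%, limit read from the data; inactive = activation under that limit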;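 note: 0% = zVAD with DMSO and 100% = DMSO alone without zVAD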
TNF necrop inh = blocks TNF-alpha induced death of Jurkat FADD-/- cells | Jurkat FADD-/- TNF necroptosis rescue, ATP luminescence, 24 h; 0 = TNF only, 100 = no-TNF cells | activation (protection from cell death), % at 10 µM | 0.068% of 220,000 active | AID 463075;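 active = activation, meaning protection from cell death, of at least 50% relative to plate controls; inactive = activation below 50%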;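 note: necroptosis triggered by 40 ng/mL TNF-alpha added together with compound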
RBBP9 inhibitor = human RBBP9 hydrolase inhibition; O75884; recombinant RBBP9, FP-Rh probe fluorescence polarization; inhibition, % at 7.94 µM; 0.2% of 220,000 active;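 active = inhibition above the campaign mean of all tested compounds plus 3 SD, cut at about 14% in these data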;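 note: plate controls were DMSO wells with RBBP9 for no effect and wells lacking RBBP9 protein for full effect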
Target sequence (O75884 whole entry, looked up): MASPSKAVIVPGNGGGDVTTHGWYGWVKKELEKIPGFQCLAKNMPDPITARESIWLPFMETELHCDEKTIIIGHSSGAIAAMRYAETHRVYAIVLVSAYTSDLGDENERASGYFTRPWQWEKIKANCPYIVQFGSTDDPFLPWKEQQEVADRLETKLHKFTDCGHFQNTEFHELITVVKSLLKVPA
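System: RBBP9 protein / Quantity: 2.5 µM RBBP9 dispensing solution, before mixing / Also added: Serine-hydrolase probe FP-Rh, 375 nM pre-mixing / Dosing: 7.94 µM single dose, 0.794% DMSO / Timing: enzyme-compound preincubation 30 min, then probe labeling 45 min, 25 °C / Signal: FP readout at 525/598 nm / Controls: DMSO-treated enzyme wells and wells lacking RBBP9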
Hep lipid conf = hepatic lipid droplet formation inhibition, confirmed; AID 463183; AML12 mouse hepatocytes, BODIPY lipid droplet imaging; droplets induced with 100 µM oleic acid; shares compounds with Lipid droplet; 65% of 870 active; inhibition, % at 5.2 µM;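 active = inhibition of lipid droplet metric at least 50%, with more than 300 cells in each of four replicates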;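 note: plate controls were DMSO with oleic acid for no effect and 5 µM Triacsin-C for full effect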
AML12 cytotox = counter-screen for cytotoxicity in AML12 mouse hepatocytes; shares compounds with Lipid droplet; DAPI nuclear morphology cytotoxicity imaging; hits give high values; cells fed 100 µM oleate overnight; z-score at 5 µM; 3% of 870 active; AID 463200; in the data active = z-score above about 6.3;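 note: compound exposure lasted overnight at 37 °C before fixation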
AML12 tox ATP = AML12 hepatocyte cytotoxicity, confirmed | shares compounds with Lipid droplet | AML12 mouse hepatocyte viability, ATP luminescence; cells loaded with 100 µM oleic acid | cytotoxicity, % at 50 µM | 530 tested, under 10 active | AID 463219;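 active = cytotoxicity above 50% in each of four replicates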;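 note: compound exposure lasted overnight at 37 °C before the ATP read; 0% = DMSO-treated cells and 100% = wells with no cells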
Active calls of the source: *.

CNS(=O)(=O)c1cccc(C(=O)OC2CCCCC2=O)c1 (stereo unspecified) was read as PfM18AAP inh 1.1, Tb hexokinase 4.9, zVAD death inh -0.4, TNF necrop inh -2.5 and RBBP9 inhibitor 11.7.
For COc1ccc(-n2c(=O)c3ccccc3n(CC(=O)Nc3cc(C)on3)c2=O)cc1OC the results were PfM18AAP inh -0.1, Tb hexokinase -6.2, Lipid droplet 52.1*, zVAD death inh 0.5, TNF necrop inh 1.2, RBBP9 inhibitor -7.6, Hep lipid conf 30.7 and AML12 cytotox -0.626.
`Cn1c(N)c(C(=O)COC(=O)c2ncc(Cl)c(Cl)c2Cl)c(=O)n(C)c1=O` gave PfM18AAP inh -1.9, Tb hexokinase -2.5, Lipid droplet 0.7, zVAD death inh 66.8, TNF necrop inh -2.3 and RBBP9 inhibitor -1.7.
O=S(=O)(NCc1ccc(F)cc1)c1ccc(-n2cnnn2)cc1 was read as PfM18AAP inh -11.1 and Lipid droplet 7.4.
COc1ccc(F)cc1CN1CCN(c2ncnc3scc(-c4ccccc4)c23)CC1 was read as PfM18AAP inh -0.9, Tb hexokinase -3.2, Lipid droplet 56.2*, zVAD death inh 0.2, TNF necrop inh -0.9, RBBP9 inhibitor -9.3, Hep lipid conf -3.3 and AML12 cytotox 0.651.
Screening Cc1ccc2oc(=O)c(/C=C(\O)C(C)(C)C)nc2c1 returned PfM18AAP inh 23.2, Tb hexokinase -3.6, Lipid droplet -9.4, zVAD death inh 44.8, TNF necrop inh 4.6 and RBBP9 inhibitor -4.4.
CCOC(=O)c1ccc(NC(=O)CSc2nc3c(c(=O)n2CC)SC(C)C3)cc1 (stereo unspecified) was read as PfM18AAP inh -2.6, Tb hexokinase 2.6, Lipid droplet 51.9*, zVAD death inh -0.5, TNF necrop inh 2.3, RBBP9 inhibitor 0.2, Hep lipid conf 78.9*, AML12 cytotox -0.85 and AML12 tox ATP 11.9.
For O=C(Nc1cccc2ccccc12)C1CCN(C(=O)NCc2ccccc2)CC1 the results were PfM18AAP inh -0.7, Tb hexokinase 1.0, zVAD death inh 0.2, TNF necrop inh 0.1 and RBBP9 inhibitor -8.2.
For Cc1ccc(C2/C(=C(/O)c3cnn(-c4ccccc4)c3C)C(=O)C(=O)N2CCCN2CCOCC2)o1 (stereo unspecified) the results were PfM18AAP inh 6.5, Tb hexokinase -12.6, Lipid droplet 96.1*, zVAD death inh -0.4, TNF necrop inh 0.4, RBBP9 inhibitor -4.3, Hep lipid conf 25.8 and AML12 cytotox 0.731.
For COc1ccc(C(=O)OCC(=O)NC(C)CCc2ccccc2)c(OC)c1 (stereo unspecified) the results were PfM18AAP inh 1.0, Lipid droplet 75.4*, Hep lipid conf 66.7, AML12 cytotox 0.647 and AML12 tox ATP 7.1.
`COc1ccc(C)cc1S(=O)(=O)N1CCCC(C(=O)N2CCOCC2)C1` (stereo unspecified) gave PfM18AAP inh -8.7 and Lipid droplet 0.7.
Screening O=S(=O)(c1ccc(N2CCOCC2)c(Cl)c1)N1CCOCC1 returned PfM18AAP inh -3.6 and Lipid droplet 1.8.
For CC(C)CCC(C(=O)O)C(C)CC(=O)NC1CCCCC1 (stereo unspecified) the results were PfM18AAP inh -0.9, Tb hexokinase -3.9, Lipid droplet 12.0, zVAD death inh -0.3, TNF necrop inh -1.0 and RBBP9 inhibitor -7.3.
Screening CCOc1ccc(C(=O)CCC(=O)NCC(=O)OCc2ccccc2)cc1OCC returned PfM18AAP inh -9.3, Lipid droplet 92.9*, Hep lipid conf 72.7*, AML12 cytotox -0.476 and AML12 tox ATP 8.5.
For Nc1c([N+](=O)[O-])cnnc1-c1ccccc1 the results were PfM18AAP inh 4.2, Tb hexokinase -7.8, Lipid droplet -4.2, zVAD death inh 0.6, TNF necrop inh 1.5 and RBBP9 inhibitor -7.3.
Screening COc1ccc(N=C2C(=Nc3ccc(OC)cc3)N(c3ccc(OC)cc3)C(=S)N2C(=O)c2ccc(OC)cc2)cc1 returned PfM18AAP inh -2.6, Tb hexokinase -29.3, Lipid droplet 86.7*, zVAD death inh -0.5, TNF necrop inh -2.1, RBBP9 inhibitor 6.3, Hep lipid conf 113.1*, AML12 cytotox -0.618 and AML12 tox ATP 8.3.
For O=C(Nn1cnnc1)c1ccncc1 the results were PfM18AAP inh 13.1, Tb hexokinase -3.7, zVAD death inh 1.6, TNF necrop inh 0.7 and RBBP9 inhibitor -5.7.
Screening COc1cccc(CNC(=O)CCc2ccc(OC)c(OC)c2)c1 returned PfM18AAP inh -16.8.
Screening CCOC(=O)N1CCN(C(=O)CSCC(=O)Nc2nc(-c3ccc(-c4ccccc4)cc3)cs2)CC1 returned PfM18AAP inh -4.9, Tb hexokinase -11.6, Lipid droplet 81.9*, zVAD death inh 0.2, TNF necrop inh -8.5, RBBP9 inhibitor -7.3, Hep lipid conf 76.3*, AML12 cytotox 0.127 and AML12 tox ATP 41.6.
For CS(=O)(=O)N1CCC(C(=O)Nc2cc(Cl)cc(Cl)c2)CC1 the results were PfM18AAP inh 0.1, Tb hexokinase -4.2, Lipid droplet -0.3, zVAD death inh -0.2, TNF necrop inh 0.5 and RBBP9 inhibitor -4.9.
COc1ccccc1CN1CC(C(=O)N(C)Cc2[nH]c3ccccc3c2C)CCC1=O (stereo unspecified) was read as PfM18AAP inh 2.1 and Lipid droplet -4.0.
For CCc1ccc(NC(=O)C(C)OC(=O)c2ccc(N3CCCC3)c([N+](=O)[O-])c2)cc1 (stereo unspecified) the results were PfM18AAP inh -0.7, Tb hexokinase -10.1, Lipid droplet 92.5*, zVAD death inh 1.2, TNF necrop inh 0.2, RBBP9 inhibitor -2.0, Hep lipid conf 107.3* and AML12 cytotox -0.218.
For COc1ccc(OCC(=O)Nc2ccc(NC(=O)c3cccs3)c(OC)c2)cc1 the results were PfM18AAP inh -17.2, Tb hexokinase -2.5, Lipid droplet 3.2, zVAD death inh 3.0, TNF necrop inh 1.7 and RBBP9 inhibitor -0.5.
`COc1cccc(/C=C/C(=O)NCCc2ccc(OC)c(OC)c2)c1` gave PfM18AAP inh -3.9, Tb hexokinase -0.4, Lipid droplet 54.0*, zVAD death inh 1.7, TNF necrop inh 2.2, RBBP9 inhibitor -7.4, Hep lipid conf 49.4 and AML12 cytotox 0.058.
For CCOc1ccc(C(=O)OCC(=O)Nc2ccc(SC(F)F)cc2)cc1OCC the results were PfM18AAP inh 0.2, Tb hexokinase -1.7, Lipid droplet 50.6*, TNF necrop inh 2.3, RBBP9 inhibitor -8.0, Hep lipid conf 71.9* and AML12 cytotox -0.598.
`Cc1ccc(NC(=O)N2CCC(C(=O)c3ccc(F)cc3)CC2)cc1` gave PfM18AAP inh -2.2, Lipid droplet 82.6*, Hep lipid conf 95.5*, AML12 cytotox 0.0524 and AML12 tox ATP 4.9.
